Active and inactive are the calls of the source. No cut-off for these calls is given here.

The values below come from ChEMBL document CHEMBL1144815, “Diphenidol-related diamines as novel muscarinic M4 receptor antagonists” (Bioorg Med Chem Lett, 2008).

Assay [1] deals with T1, Muscarinic acetylcholine receptor M1 (Homo sapiens, UniProt P11229).
T1 sequence (P11229 whole entry): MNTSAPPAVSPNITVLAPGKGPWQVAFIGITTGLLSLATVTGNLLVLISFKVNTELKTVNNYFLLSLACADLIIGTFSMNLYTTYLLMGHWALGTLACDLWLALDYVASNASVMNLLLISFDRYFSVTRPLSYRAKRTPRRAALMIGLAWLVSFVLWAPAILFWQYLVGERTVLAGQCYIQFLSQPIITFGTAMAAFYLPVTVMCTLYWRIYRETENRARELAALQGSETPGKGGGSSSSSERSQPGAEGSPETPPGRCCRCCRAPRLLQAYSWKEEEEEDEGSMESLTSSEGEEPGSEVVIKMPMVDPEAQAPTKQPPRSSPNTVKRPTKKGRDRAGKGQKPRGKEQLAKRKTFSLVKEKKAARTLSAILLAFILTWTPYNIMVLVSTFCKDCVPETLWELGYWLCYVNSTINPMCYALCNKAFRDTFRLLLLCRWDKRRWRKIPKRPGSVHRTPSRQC
Put plainly: Displacement of [3H]N-methylscopolamine from human muscarinic M1 receptor expressed in CHO-K1 cells. The format is cell-based.

Assay [2] has as its target T2, Muscarinic acetylcholine receptor M4 (Homo sapiens, UniProt P08173).
T2 sequence (P08173 whole entry): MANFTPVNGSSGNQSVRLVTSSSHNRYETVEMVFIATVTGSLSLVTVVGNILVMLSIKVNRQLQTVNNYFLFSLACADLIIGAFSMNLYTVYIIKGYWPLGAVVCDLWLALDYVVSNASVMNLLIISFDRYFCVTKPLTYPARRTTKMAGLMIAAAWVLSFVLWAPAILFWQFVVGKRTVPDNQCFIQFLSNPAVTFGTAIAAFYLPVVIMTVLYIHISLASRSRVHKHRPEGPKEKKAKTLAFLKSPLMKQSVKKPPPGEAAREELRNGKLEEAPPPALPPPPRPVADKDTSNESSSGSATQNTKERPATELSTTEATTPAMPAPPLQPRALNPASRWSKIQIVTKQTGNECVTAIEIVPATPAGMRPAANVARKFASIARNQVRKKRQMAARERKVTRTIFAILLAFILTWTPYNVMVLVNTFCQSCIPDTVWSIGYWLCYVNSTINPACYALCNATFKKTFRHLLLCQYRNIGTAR
Put plainly: Displacement of [3H]N-methylscopolamine from human muscarinic M4 receptor expressed in CHO-K1 cells. The format is cell-based. Summed up:
(§1)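 Binding was measured in CHO-K1 stable transfectants expressing the human receptor subtype. Labelled ligand was [³H]-N-methylscopolamine chloride. Values are the mean of three experiments performed in triplicate.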

For assay [3], the target named is T3, Muscarinic acetylcholine receptor M4 (Homo sapiens) (UniProt P08173).
T3 sequence (whole entry): T2 sequence (P08173 whole entry)
In words: Antagonist activity at human muscarinic M4 receptor expressed in CHO cells assessed as inhibition of carbachol-induced Eu-GTP binding. It is filed as cell-based. Summed up:
(§2)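 Membranes from CHO-K1 cells stably expressing the human receptor subtype. Agonist was carbachol, and the read-out was carbachol-stimulated binding of the non-hydrolysable analogue Eu-GTP to Gα subunits. pKb was estimated functionally by concentration-ratio analysis. Values are the mean of three experiments run in triplicate.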

Assay [4] deals with T4, Muscarinic acetylcholine receptor M5 (Homo sapiens) (UniProt P08912).
T4 sequence (whole entry): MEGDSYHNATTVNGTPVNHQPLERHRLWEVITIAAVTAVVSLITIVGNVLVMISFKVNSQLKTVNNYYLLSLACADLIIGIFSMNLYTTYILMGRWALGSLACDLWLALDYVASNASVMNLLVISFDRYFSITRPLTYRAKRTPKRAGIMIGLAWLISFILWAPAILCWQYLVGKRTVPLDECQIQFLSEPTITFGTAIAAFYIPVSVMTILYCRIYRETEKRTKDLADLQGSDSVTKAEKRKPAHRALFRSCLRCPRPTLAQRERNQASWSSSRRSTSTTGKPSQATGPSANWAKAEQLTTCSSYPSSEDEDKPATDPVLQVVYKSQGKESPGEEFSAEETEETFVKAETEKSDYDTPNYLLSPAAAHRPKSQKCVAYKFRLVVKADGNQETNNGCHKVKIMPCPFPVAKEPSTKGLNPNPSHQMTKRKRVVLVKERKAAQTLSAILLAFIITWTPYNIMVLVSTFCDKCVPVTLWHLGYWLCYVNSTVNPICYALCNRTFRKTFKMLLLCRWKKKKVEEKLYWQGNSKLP
In words: Antagonist activity at human muscarinic M5 receptor expressed in CHO cells assessed as inhibition of carbachol-induced Eu-GTP binding. It is filed as cell-based. Summed up: as §2

Assay [5] has as its target T5, Muscarinic acetylcholine receptor M2 (Homo sapiens) (UniProt P08172).
T5 sequence (whole entry): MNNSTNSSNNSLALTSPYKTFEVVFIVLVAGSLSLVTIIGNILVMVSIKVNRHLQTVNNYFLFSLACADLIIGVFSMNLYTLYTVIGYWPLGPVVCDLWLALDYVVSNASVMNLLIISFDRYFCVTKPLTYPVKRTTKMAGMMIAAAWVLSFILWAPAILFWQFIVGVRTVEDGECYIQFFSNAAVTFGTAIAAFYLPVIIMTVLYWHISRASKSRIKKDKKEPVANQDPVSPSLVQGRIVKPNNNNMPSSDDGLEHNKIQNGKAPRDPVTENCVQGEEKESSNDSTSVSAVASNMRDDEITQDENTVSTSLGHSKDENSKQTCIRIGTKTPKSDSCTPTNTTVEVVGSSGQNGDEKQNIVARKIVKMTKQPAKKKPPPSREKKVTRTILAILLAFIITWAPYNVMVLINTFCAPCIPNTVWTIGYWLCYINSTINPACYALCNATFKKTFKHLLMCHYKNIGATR
In words: Antagonist activity at human muscarinic M2 receptor expressed in CHO cells assessed as inhibition of basal Eu-GTP binding. It is filed as cell-based.

Assay [6] concerns the target T6, Muscarinic acetylcholine receptor M1 (Homo sapiens) (UniProt P11229).
T6 sequence (whole entry): T1 sequence (P11229 whole entry)
In words: Antagonist activity at human muscarinic M1 receptor expressed in CHO cells assessed as inhibition of carbachol-induced Eu-GTP binding. It is filed as cell-based. Summed up: as §2

The target in assay [7] is T3, Muscarinic acetylcholine receptor M4 (Homo sapiens). Put plainly: Antagonist activity at human muscarinic M4 receptor expressed in CHO cells assessed as inhibition of forskolin-stimulated cAMP accumulation in absence of carbachol at 01 nM to 1 uM. It is filed as functional, cell-based.
Assay [8] concerns the target T2, Muscarinic acetylcholine receptor M4. In words: Antagonist activity at human muscarinic M4 receptor expressed in CHO cells assessed as blockade of carbachol-induced inhibition of forskolin-stimulated cAMP accumulation. The format is functional, cell-based.
Assay [9] deals with T3, Muscarinic acetylcholine receptor M4 (Homo sapiens). Put plainly: Antagonist activity at human muscarinic M4 receptor expressed in CHO cells assessed as inhibition of basal Eu-GTP binding. It is filed as cell-based.
The target in assay [10] is T7, Muscarinic acetylcholine receptor M2 (Homo sapiens, UniProt P08172).
T7 sequence (P08172 whole entry): T5 sequence (whole entry)
Put plainly: Displacement of [3H]N-methylscopolamine from human muscarinic M2 receptor expressed in CHO-K1 cells. The format is cell-based. Summed up:
as §1

Assay [11] addresses T8, Muscarinic acetylcholine receptor M5 (Homo sapiens, UniProt P08912).
T8 sequence (P08912 whole entry): T4 sequence (whole entry)
In words: Displacement of [3H]N-methylscopolamine from human muscarinic M5 receptor expressed in CHO-K1 cells. The format is cell-based. Summed up:
as §1

The target in assay [12] is T9, Muscarinic acetylcholine receptor M3 (Homo sapiens, UniProt P20309). Put plainly: Antagonist activity at human muscarinic M3 receptor expressed in CHO cells assessed as inhibition of basal Eu-GTP binding. The format is cell-based.
Target sequence in this assay (P20309 whole entry, looked up): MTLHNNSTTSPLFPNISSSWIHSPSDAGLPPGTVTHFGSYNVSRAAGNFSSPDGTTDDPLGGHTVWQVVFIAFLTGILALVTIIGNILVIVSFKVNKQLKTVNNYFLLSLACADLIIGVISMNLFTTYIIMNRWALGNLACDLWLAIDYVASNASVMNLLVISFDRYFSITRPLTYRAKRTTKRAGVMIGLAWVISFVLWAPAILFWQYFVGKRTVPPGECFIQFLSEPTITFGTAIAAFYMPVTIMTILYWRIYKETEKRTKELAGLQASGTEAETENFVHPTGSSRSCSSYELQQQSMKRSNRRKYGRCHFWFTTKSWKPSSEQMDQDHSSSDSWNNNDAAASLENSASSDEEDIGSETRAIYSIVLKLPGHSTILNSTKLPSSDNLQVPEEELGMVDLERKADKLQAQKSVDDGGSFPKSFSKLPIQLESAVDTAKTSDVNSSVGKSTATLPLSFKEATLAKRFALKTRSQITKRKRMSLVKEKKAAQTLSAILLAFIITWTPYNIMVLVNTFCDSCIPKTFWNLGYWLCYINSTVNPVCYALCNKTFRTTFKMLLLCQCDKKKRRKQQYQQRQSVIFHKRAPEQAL
For assay [13], the target named is T9, Muscarinic acetylcholine receptor M3. Put plainly: Displacement of [3H]N-methylscopolamine from human muscarinic M3 receptor expressed in CHO-K1 cells. The format is cell-based.
Target sequence in this assay (P20309 whole entry): as the sequence (P20309 whole entry, looked up) above
Assay [14] deals with T4, Muscarinic acetylcholine receptor M5 (Homo sapiens). In words: Antagonist activity at human muscarinic M5 receptor expressed in CHO cells assessed as inhibition of basal Eu-GTP binding. The format is cell-based.
The target in assay [15] is T9, Muscarinic acetylcholine receptor M3. Put plainly: Antagonist activity at human muscarinic M3 receptor expressed in CHO cells assessed as inhibition of carbachol-induced Eu-GTP binding. It is filed as cell-based. Summed up: as §2
Target sequence in this assay (P20309 whole entry, looked up): as above
Assay [16] has as its target T5, Muscarinic acetylcholine receptor M2 (Homo sapiens). In words: Antagonist activity at human muscarinic M2 receptor expressed in CHO cells assessed as inhibition of carbachol-induced Eu-GTP binding. The format is cell-based. Summed up: as §2
Assay [17] has as its target T6, Muscarinic acetylcholine receptor M1 (Homo sapiens). Put plainly: Antagonist activity at human muscarinic M1 receptor expressed in CHO cells assessed as inhibition of basal Eu-GTP binding. It is filed as cell-based.

Consider `CCOC(=O)c1c(C)[nH]c2ccc3c(c12)CN1CCc2cc(OC)ccc2C1O3` (stereo not drawn), for which the Ki in [1] was 2290 nM; in assay [2], 6.46 nM; in assay [10] it was 1100 nM; in [11], 1820 nM; in assay [13] it was 724 nM. Moreover, the pKb is 7.9 in assay [3]; 5.84 in assay [4]; 5.74 in assay [6]; 5.63 in [15]; 5.55 in assay [16]. In addition, the result in assay [5], in assay [7], in [9], in [12], in [14] and in [17] was inactive. In addition, the half-maximal effective concentration (EC50) in assay [8] was 54 nM. In addition, the IC50 in [8] was greater than 1000 nM.
